Source: PubChem (Sanford-Burnham Center for Chemical Genomics)
Hits are enriched below; roughly 1.4% of the tested compounds scored in any of these assays.
HKDC1 inh: HKDC1 (human) hexokinase inhibition; 0.16% of 340,000 active; inhibition, % at 20 µM; recombinant HKDC1, G6PDH/diaphorase resazurin coupled fluorescence; AID 493160;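 active = inhibition above about 35% when tested at 20 µM, limit read from the data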;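 also: plate controls were DMSO wells with enzyme for no effect and DMSO wells lacking enzyme for full effect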
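Assay system: recombinant HKDC1 hexokinase; detection: coupled resazurin fluorescence, excitation 525 nm, emission 613 nm; benchmarks: DMSO-plus-enzyme-mix negative control, buffer-substituted positive control; compound dosing: single 20 µM dose; schedule: 90 min at room temperature in dark; also added: glucose plus 1 mM ATP as hexokinase substrates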
PfG6PD inh: PfG6PD (Plasmodium falciparum) enzyme inhibition; 0.78% of 350,000 active; PfGluPho enzyme, NADPH resazurin-diaphorase fluorescence; inhibition, % at 20 µM; AID 504690;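 active = inhibition reaching at least a set limit at 20 µM in the primary screen, cut at about 59% in these data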;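 also: 0% = DMSO wells with substrate and 100% = DMSO wells lacking glucose-6-phosphate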
APOBEC3G inh: inhibitors of human APOBEC3G DNA deaminase. Q9HC16. recombinant A3G, ssDNA deamination FAM/TAMRA fluorescence. inhibition, % at 20 µM. 0.28% of 330,000 active;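 active = inhibition of at least 40% at 20 µM, with no more than 30% in the related APOBEC3A deaminase screen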;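 also: plate controls were DMSO wells with A3G for no effect and wells lacking A3G enzyme for full effect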
Target sequence (Q9HC16 whole entry, looked up): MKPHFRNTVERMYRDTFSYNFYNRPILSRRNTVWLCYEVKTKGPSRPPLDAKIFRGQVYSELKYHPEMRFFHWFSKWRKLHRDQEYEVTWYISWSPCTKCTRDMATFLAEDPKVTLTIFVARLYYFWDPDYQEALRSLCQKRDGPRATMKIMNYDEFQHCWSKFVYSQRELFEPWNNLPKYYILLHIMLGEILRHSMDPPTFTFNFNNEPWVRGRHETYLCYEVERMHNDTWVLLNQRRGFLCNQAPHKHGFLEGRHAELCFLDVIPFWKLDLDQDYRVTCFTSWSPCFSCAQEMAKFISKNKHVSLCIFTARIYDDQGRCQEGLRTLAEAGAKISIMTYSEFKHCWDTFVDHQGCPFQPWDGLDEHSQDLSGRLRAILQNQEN
iPSC survival up: increases survival of single human iPS cells. 0.044% of 360,000 active. AID 602274. hiPSC single-cell survival, ATPlite luminescence; 100% = ROCK inhibitor wells, 0% = DMSO. survival enhancement, % at 20 µM; in the data active = survival enhancement above about 18%;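 also: cells exposed to compounds for 16 hours before the ATP read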
APOBEC3A inh: blocks human APOBEC3A ssDNA deamination; AID 493011; inhibition, % at 20 µM; recombinant A3A, FAM/TAMRA ssDNA deamination fluorescence; 0.41% of 330,000 active;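 active = at least 40% inhibition at 20 µM here, with at most 30% in a related deaminase screen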;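 also: plate controls were A3A with DMSO for no effect and wells lacking A3A enzyme for full effect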
A3A conf: APOBEC3A (human) deaminase inhibition, confirmed | 63% of 1,400 active | shares compounds with APOBEC3A inh | inhibition, % at 20 µM | recombinant A3A, ssDNA deaminase UDG fluorescence assay;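 active = inhibition reaching a set limit, 80% of the first screen's cutoff, at 20 µM in any replicate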;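 also: plate controls were DMSO wells with A3A for no effect and wells lacking A3A enzyme for full effect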
UDG ctr A3A: counter-screen for APOBEC3A inhibitors: UDG; shares compounds with APOBEC3A inh; UDG counterscreen, FAM/TAMRA uracil oligo fluorescence; inhibition, % at 20 µM; 1,000 tested, under 10 active; AID 504714; call rule not given here
* hit, by the source's call; . = not tested or not shown.

SMILES	HKDC1 inh	PfG6PD inh	APOBEC3G inh	iPSC survival up	APOBEC3A inh	A3A conf	UDG ctr A3A
COc1ccc(C(=O)n2cnc3ccccc32)cc1[N+](=O)[O-]	-4	8	-9	2	-7	.	.
COc1ccc(NC(=O)COC(=O)c2cc3c(s2)CCC3)cc1	-3	11	10	-3	41*	32*	-2
Cc1ccc(C(=O)N/C(=C\c2cn(S(=O)(=O)N(C)C)c3ccccc23)C(=O)NCCCN2CCOCC2)cc1	0	-12	-8	0	-5	.	.
CCNc1ccc(Br)cc(C(=O)/C=C/c2ccc3c(c2)OCO3)c1=O	21	33	28	-1	46*	19*	-4
CCN(CC)C(=O)Cn1c(C)c(/C=C/c2cc[n+](C)cc2)c2ccccc21	0	-12	17	-1	64*	62*	-5
Cc1ccc2c(CC(=O)OCc3cc(=O)n4c(n3)sc3ccccc34)coc2c1	10	-11	10	3	44*	26	.
CN1CCSc2ccc(C(=O)NCc3cccc(Br)c3)cc21	1	57	-8	0	-7	.	.
CCOc1cc(/C=N/n2c(C)nnc2C)ccc1O	-5	6	0	0	-2	.	.
Cc1ccccc1NC(=O)C1CCCN1S(=O)(=O)c1ccccc1C(F)(F)F (stereo not drawn)	0	23	3	0	2	.	.
C[n+]1ccccc1N1CCN(c2ccccc2Cl)CC1	-7	-5	28	2	60*	26	.
CC1(C(=O)NS(=O)(=O)C2CC2)CCN(C(=O)c2ccc(F)cc2Cl)C1 (stereo not drawn)	.	.	.	2	.	.	.
COc1ccc(C(=O)NC2CC2)cc1OC1CCN(Cc2cc(C)cc(C)c2)CC1	4	0	-9	0	-1	.	.
S=c1[nH]ncn1/N=C/c1ccccc1	4	28	23	0	-4	.	.
C=CCn1c(C)c(/C=C/c2cc[n+](C)cc2)c2ccccc21	-1	9	-5	0	42*	59*	-14
CC(=O)OCC[n+]1c(C)n(-c2ccccc2)c2ccc(Cl)cc21	-12	14	11	-1	42*	84*	-3
C[n+]1cc(-c2ccccc2)n2c1CCCCC2	-10	3	9	-1	53*	67*	-3
O=c1[nH]c(=O)c2nc(-c3ccc(Cl)cc3)cnc2[nH]1	-4	-17	-6	3	-3	.	.
Nc1ccc(O)c([N+](=O)[O-])c1	11	34	2	0	1	.	.
Cc1cc(-c2ccccc2)nc2c(Br)c(C(=O)O)nn12	6	4	23	0	42*	40*	-2
O=C(O)c1cc2nc(-c3cccs3)cc(C(F)(F)F)n2n1	6	-4	-12	1	74*	50*	-4
Cc1ccc(N2C(SCC(=O)O)=NC(=Nc3cccc(C)c3)C23CCCC3)cc1	-2	9	5	0	44*	15*	-2
CC(=O)C[C@@H](O)CC(=O)[C@H]1OC(=O)[C@H](C)CCCCc2ccccc21	0	4	-4	3	-5	.	.
Cc1csc(NC(=S)NC(=O)c2ccccc2)n1	-1	-6	-3	-1	-3	.	.
COCCCNC(=O)c1ccccc1N(Cc1ccccc1)S(=O)(=O)c1ccccc1	-6	8	8	-1	55*	3	.
O=C1c2ccccc2/C(=C\C#Cc2ccccn2)N1c1ccccc1	4	-5	-8	1	1	.	.
CCN(CC)CCn1c2ccccc2c2nc3ccccc3nc21	1	8	3	1	7	.	.
